Laboratory results reported in ChEMBL document CHEMBL3244073, “1,2,4-Triazole amino nucleosides. 1-beta-D-3'-Amino-3'-deoxyribofuranosyl-1,2,4-triazole-3-carboxamide and related nucleosides” (1977).
Active and inactive are the calls of the source. The calls are words filed in the database; no cut-off is given here.

Experiments:
[1] = tested on: Human alphaherpesvirus 1; test: Antiviral activity against Herpes simplex virus 1 HF assessed as inhibition of virus-induced cytopathogenicity; type: functional, organism-based
In short: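 Cytopathogenic effect of HSV-1 strain HF was scored in infected cell cultures exposed to the nucleoside. The procedure was a modified Ehrlich method, as run in earlier work.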

[2] = tested on: P388; test: Cytotoxicity against mouse P388 cells after 72 hrs by hemocytometer-based cell counting method; type: functional; details: P388, 72 h, read-out: LD50 (the source's name)
In short: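 P-388 mouse lymphoid leukemia cells grown in tissue culture with the nucleoside present; cytotoxicity expressed as the LD50 concentration in µg/mL.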

With `N/N=C(/N)c1ncn([C@@H]2O[C@H](CO)[C@@H](N)[C@H]2O)n1` the Activity [1] was “inactive” and the CC50 [2] was > 100 µg/mL.

`NC(=O)c1ncn([C@@H]2O[C@H](CO)[C@@H](N)[C@H]2O)n1` was tested, and the Activity [1] was “inactive” and the CC50 [2] was > 100 µg/mL.

In the case of `NC(=O)c1ncnn1[C@@H]1O[C@H](CO)[C@@H](N)[C@H]1O`, the Activity [1] is reported as “inactive” and the CC50 [2] is reported as > 100 µg/mL.

For `N/C(=N/O)c1ncn([C@@H]2O[C@H](CO)[C@@H](N)[C@H]2O)n1`, the Activity [1] was “inactive” and the CC50 [2] was > 100 µg/mL.

In the case of `N[C@H]1[C@@H](O)[C@H](n2cnc(C(=O)NO)n2)O[C@@H]1CO`, the Activity [1] is reported as “inactive” and the CC50 [2] is reported as > 100 µg/mL.

In the case of `NNC(=O)c1ncn([C@@H]2O[C@H](CO)[C@@H](N)[C@H]2O)n1`, the Activity [1] is reported as “inactive” and the CC50 [2] is reported as > 100 µg/mL.
